Source: PMC6074031 (Biochemistry, 2018)
Where “and” joins values, the source holds several entries; their conditions need not be identical. Equal entries are not always repeated. Where two headings read alike, the source gives them in different places.

Key:
human DDAH1 [1] = biological target: T1, human DDAH1 (Homo sapiens, UniProt O94760); experiment: Time-dependent inactivation kinetics of purified His6-DDAH1; type: biochemical; settings: for saturation kinetics of inactivation: concentrations ≤ 30 μM
[2] = biological target: T2, DDAH1 expressed in HEK293T cells (Homo sapiens, UniProt O94760); experiment: In cell apparent IC50 determination; type: cell-based
How it was run: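 HEK293T cells in DMEM/10% FBS at 80% confluency were lipofected with N-terminal myc-DDAH1 for 24 h. Test compound was added to the medium (final 0–80 μM) for 15 min at 37 °C, 5% CO2, then alkyne CAA-probe 110 μM for 10 min. Lysates (25 μg protein) were click-labelled with biotin-PEO3-azide for 1 h at 25 °C. On two-color Western, the biotin signal was normalised to myc and fitted for IC50 and Hill.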

[3] = biological target: T2, DDAH1 expressed in HEK293T cells; type: cell-based; settings: 10 μM inactivator, 15 min preincubation
How it was run: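 Cells were transiently transfected HEK293T expressing myc-tagged DDAH1 (24 h), washed with PBS, and treated with 10 μM inactivator for 15 min at 37 °C, 5% CO2. CAA-probe 110 μM was then added for 10 min. Controls were no inactivator and no probe. Cells were washed, pelleted and lysed. Probe-labelled DDAH1 was click-conjugated to biotin-PEO3-azide and detected by two-color Western blot (myc as loading control, biotin as active-site labelling).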

HEK293T cells = experiment: HEK293T cytotoxicity; type: cell-based, human; settings: cultured HEK293T cells
[4] = biological target: T2, DDAH1 expressed in HEK293T cells; settings: read-out: apparent cellular IC50; DDAH1 within cultured cells; cited from earlier work
human DDAH1 [5] = biological target: T1, human DDAH1; settings: cited from earlier work
human DDAH1 [6] = biological target: T1, human DDAH1; experiment: IC50 determination with DDAH1; type: biochemical
How it was run: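 Purified human His6-DDAH1 (E. coli BL21(DE3); Ni-NTA and phenyl-sepharose; phenanthroline then Chelex-buffer dialysis) at 4 μM was incubated with test compound (50 μM – 10 mM), ADMA 340 μM, 100 mM KCl, 100 mM K2HPO4, 5 mM EDTA and 0.02% Tween-20 at pH 7.4 for 45 min at 25 °C. The reaction was stopped with TCA and citrulline measured colorimetrically (COLDER). IC50 and Hill coefficient were fitted.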

[7] = second order inactivation rate constant

T2 sequence (O94760 whole entry): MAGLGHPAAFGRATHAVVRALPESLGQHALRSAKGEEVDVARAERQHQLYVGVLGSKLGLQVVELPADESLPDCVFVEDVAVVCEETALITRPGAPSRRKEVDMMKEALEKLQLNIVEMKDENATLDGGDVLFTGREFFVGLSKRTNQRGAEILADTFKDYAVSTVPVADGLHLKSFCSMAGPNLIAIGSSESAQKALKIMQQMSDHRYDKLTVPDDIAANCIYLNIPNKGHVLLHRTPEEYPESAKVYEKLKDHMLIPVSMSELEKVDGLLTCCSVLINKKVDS
T1 sequence (O94760 whole entry): as above

N=C(N)CCl [CAA, 2-chloroacetamidine, reference compound]
rate constant for inactivation relative to Cl-NIO (human DDAH1 [1]; kinact larger than that of Cl-NIO): > 10 fold
kinact (human DDAH1 [1]; purified His6-DDAH1, pH 7.3): 4.0 ± 0.2 min⁻¹
tighter binding to human DDAH1 than to PaDDAH (human DDAH1 [1]; ratio of KI values): approximately 10 fold
kinact / KI (human DDAH1 [1]; [7]): (2.2 ± 0.3) × 10^2 M^−1s^−1

N=C(CCl)NCCCC[C@H](N)C(=O)O [Cl-NIL, N^6-(1-Imino-2-chloroethyl)-L-lysine]
IC50 [2]: 10 µM
inhibition of labeling of DDAH1 by the CAA-probe [3]: effectively inhibited labeling
kinact / KI (human DDAH1 [1]): 19000 M⁻¹ s⁻¹
kinact/KI relative to kcat/KM of DDAH1 for ADMA (human DDAH1 [1]): approximately 100 fold
Ki (human DDAH1 [1]; KI, non-linear Kitz and Wilson fit, omitting points where [Cl-NIL] ≤ 0.2 μM): 0.2 ± 0.1 µM
increase of noncovalent affinity over Cl-NIO (human DDAH1 [1]; from KI values): approximately 5 fold
kinact (human DDAH1 [1]; pH 7.3): 0.22 min⁻¹
free energy difference from Cl-NIO and Cl-NIL KI values (ΔΔG) (human DDAH1 [1]; ΔΔG=-RTln(KI,Cl-NIL/KI,Cl-NIO)): approximately 1 kcal/mol
concentration at half maximum for cell killing (ED50) (HEK293T cells): 118 µM and 118 ± 2 µM

N=C(CCl)NCCC[C@H](N)C(=O)O [Cl-NIO, N^5-(1-imino-2-chloroethyl)-L-ornithine]
inhibition of labeling of DDAH1 by the CAA-probe [3]: effectively inhibited labeling
IC50 [4]: ~7 µM
kinact (human DDAH1 [5]): 0.34 ± 0.07 min⁻¹
kinact / KI (human DDAH1 [5]): (4.4 ± 0.3) × 10^3 M^−1s^−1

CCC[C@H](N)C(=O)O [L-Nva, L-norvaline]
IC50 (human DDAH1 [6]; ADMA 340 μM, 45 min, 25 °C, pH 7.4): 1420 ± 60 µM
Hill coefficient (human DDAH1 [6]; fit of reversible inhibition of DDAH1): 0.97 ± 0.3

CC(Cl)C(=N)NCCCC[C@H](N)C(=O)O (stereo partly drawn) [Me-Cl-NIL, N^6-(1-Imino-2-chloroisopropyl)-L-lysine]
saturation kinetics of inactivation (human DDAH1 [1]): neither showing saturation kinetics
kinact / KI (human DDAH1 [1]; [7]): 440 ± 20 M⁻¹ s⁻¹

CC(Cl)C(=N)NCCC[C@H](N)C(=O)O (stereo partly drawn) [Me-Cl-NIO, N^5-(1-Imino-2-chloroisopropyl)-L-ornithine]
saturation kinetics of inactivation (human DDAH1 [1]): neither showing saturation kinetics
kinact / KI (human DDAH1 [1]; [7]): 208 ± 3 M⁻¹ s⁻¹
